Source: ChEMBL document CHEMBL3259770, “Structure-activity relationship studies of the tricyclic indoline resistance-modifying agent” (J Med Chem, 2014)
≈ marks a conversion by molar mass, not a printed value.

Assays:
Staphylococcus aureus [1] = assay: Antibacterial activity against methicillin-resistant Staphylococcus aureus ATCC BAA-44 after 18 hrs by checkerboard test in presence of amoxicillin/clavulanic acid; type: functional
In short: (§1)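 Checkerboard synergy test in MHB, plates in duplicate. Compound was 2-fold diluted across the rows (8 to 0.016 μg/mL). […] Final inoculum OD600 0.001, 37 °C with shaking, 18 h. FICI was taken as FICA + FICB, each the MIC in combination over the MIC alone.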

Staphylococcus aureus [2] = assay: Antibacterial activity against methicillin-resistant Staphylococcus aureus ATCC 33592 after overnight incubation by broth microdilution assay in presence of 4 ug/ml meropenem; type: functional
In short: (§2)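 Resensitization screen: compound from a 5 mg/mL DMSO stock, 2-fold serially diluted in MHB from 32 μg/mL final. Antibiotic was held at its CLSI-susceptible level: amoxicillin/clavulanic acid 4/2 μg/mL, cefazolin 8 μg/mL, meropenem 4 μg/mL. Final MRSA inoculum OD600 0.001, overnight at 37 °C with shaking. MRC was the concentration giving no visible overnight growth.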

[3] = Cytotoxicity against human HeLa cells after 24 hrs by CellTiter-Glo assay; type: cell-based
In short: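 HeLa cells seeded at 20 000 cells/well in DMEM with 10% FCS and 1% penicillin/streptomycin, grown 16 h at 37 °C, 5% CO2. Medium renewed, then compound added in DMSO to final 0.5–32 μg/mL, triplicate series. After 24 h at 37 °C, plates equilibrated to room temperature and viability read by CellTiter-Glo luminescence.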

Staphylococcus aureus [4] = assay: Antibacterial activity against methicillin-resistant Staphylococcus aureus ATCC BAA-44 after 18 hrs by broth microdilution assay; type: functional; conditions: ATCC BAA-44, 18 h
In short: (§3)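 Day culture (OD600 0.15–0.4) diluted to OD600 0.002, then 2-fold on plating for a final inoculum of OD600 0.001. Plates were incubated at 37 °C with shaking for 18 h before reading growth.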

Staphylococcus aureus [5] = assay: Antibacterial activity against methicillin-sensitive Staphylococcus aureus ATCC 25923 after 18 hrs by broth microdilution assay; type: functional; conditions: ATCC 25923, 18 h
In short: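 CLSI broth microdilution in Mueller–Hinton broth. Day culture (OD600 0.15–0.4) diluted to OD600 0.002, then 2-fold on addition to wells, giving a final inoculum of OD600 0.001.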

Staphylococcus aureus [6] = assay: Antibacterial activity against methicillin-resistant Staphylococcus aureus ATCC BAA-44 after 18 hrs by checkerboard test in presence of cefazolin; type: functional; in short: as §1
Staphylococcus aureus [7] = assay: Antibacterial activity against methicillin-resistant Staphylococcus aureus ATCC BAA-44 after overnight incubation by broth microdilution assay in presence of 4 ug/ml amoxicillin and 2 ug/ml clavulanic acid; type: functional; in short: as §2
Staphylococcus aureus [8] = assay: Antibacterial activity against methicillin-resistant Staphylococcus aureus ATCC 33592 after 18 hrs by broth microdilution assay; type: functional; conditions: ATCC 33592, 18 h; in short: as §3
Staphylococcus aureus [9] = assay: Antibacterial activity against methicillin-resistant Staphylococcus aureus ATCC BAA-44 after overnight incubation by broth microdilution assay in presence of 8 ug/ml cefazolin; type: functional; in short: as §2
[10] = Ratio of hemolytic activity in human RBC to antibacterial activity against methicillin-resistant Staphylococcus aureus ATCC 33592 in presence of 4 ug/ml meropenem
[11] = Ratio of hemolytic activity in human RBC to antibacterial activity against methicillin-resistant Staphylococcus aureus ATCC BAA-44 in presence of 8 ug/ml cefazolin
[12] = Ratio of hemolytic activity in human RBC to antibacterial activity against methicillin-resistant Staphylococcus aureus ATCC BAA-44 in presence of 4 ug/ml amoxicillin and 2 ug/ml clavulanic acid
Staphylococcus aureus [13] = assay: Antibacterial activity against methicillin-resistant Staphylococcus aureus ATCC 33592 after 18 hrs by checkerboard test in presence of meropenem; type: functional; in short: as §1
[14] = Hemolytic activity in human RBC at 64 ug/ml after 1 hr relative to control; type: ADME, cell-based, Erythrocyte; conditions: red blood cells, read-out: Activity
In short: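 Freshly drawn heparinized human blood centrifuged; RBCs washed three times in D-PBS and diluted to 1% of original pellet volume. Compound in DMSO added to final 64, 16 and 4 μg/mL. Incubated at 37 °C for 1 h with shaking, then centrifuged; supernatant hemoglobin read at 415 nm. Percent hemolysis taken against 1% Triton X-100 (100%) with DMSO as negative control. Triplicate; run within 3 h of the draw.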

**Q.** With C=C1CCC[C@@H]2Nc3c(F)cc(Br)cc3[C@]12CCNS(=O)(=O)c1ccc(Br)cc1 as the compound, how does the “fractional inhibitory concentration index (FICI)” value (Staphylococcus aureus [1]) read?
**A.** 0.0315

**Q.** What about the MRC (Staphylococcus aureus [2]) of the same compound?
**A.** 1 µg/mL

**Q.** What about the GI50 at 24 h [3] of the same compound?
**A.** 22 µg/mL (≈ 40.4 µM)

**Q.** What about the MIC (Staphylococcus aureus [4]) of the same compound?
**A.** > 64 µg/mL

**Q.** What about the MIC (Staphylococcus aureus [5]) of the same compound?
**A.** > 64 µg/mL

**Q.** What about the “fractional inhibitory concentration index (FICI)” value (Staphylococcus aureus [6]) of the same compound?
**A.** 0.0156

**Q.** What about the MRC (Staphylococcus aureus [7]) of the same compound?
**A.** 1 µg/mL

**Q.** And the MIC (Staphylococcus aureus [8])?
**A.** > 64 µg/mL

**Q.** What about the MRC (Staphylococcus aureus [9]) of the same compound?
**A.** 1 µg/mL

**Q.** And the Ratio [10]?
**A.** 64

**Q.** And the Ratio [11]?
**A.** 64

**Q.** What about the Ratio [12] of the same compound?
**A.** 64

**Q.** What about the “fractional inhibitory concentration index (FICI)” value (Staphylococcus aureus [13]) of the same compound?
**A.** 0.0315

**Q.** And the hemolysis at 1 h, 64 ug/ml [14]?
**A.** < 2%

**Q.** Which MRC (Staphylococcus aureus [2]) does the source give for C=C1CCC[C@@H]2Nc3ccc(Br)cc3[C@]12CCNS(=O)(=O)c1ccc(Cl)cc1 here?
**A.** 4 µg/mL

**Q.** What about the GI50 at 24 h [3] of the same compound?
**A.** 17.1 µg/mL (≈ 35.5 µM)

**Q.** What about the MRC (Staphylococcus aureus [7]) of the same compound?
**A.** 4 µg/mL

**Q.** What about the MRC (Staphylococcus aureus [9]) of the same compound?
**A.** 4 µg/mL

**Q.** Which MRC (Staphylococcus aureus [2]) does the source give for C=C1CCC[C@@H]2Nc3ccc(Br)cc3[C@]12CCNS(=O)(=O)c1ccc(Cl)c(Cl)c1 here?
**A.** 4 µg/mL

**Q.** What about the GI50 at 24 h [3] of the same compound?
**A.** 12.8 µg/mL (≈ 24.8 µM)

**Q.** And the MRC (Staphylococcus aureus [7])?
**A.** 4 µg/mL

**Q.** And the MRC (Staphylococcus aureus [9])?
**A.** 2 µg/mL

**Q.** Which MRC (Staphylococcus aureus [2]) does the source give for C=C1CCC[C@@H]2Nc3c(F)cc(Br)cc3[C@]12CCNS(=O)(=O)c1ccc(C)cc1 here?
**A.** 4 µg/mL

**Q.** And the GI50 at 24 h [3]?
**A.** 22 µg/mL (≈ 45.9 µM)

**Q.** What about the MRC (Staphylococcus aureus [7]) of the same compound?
**A.** 4 µg/mL

**Q.** And the MRC (Staphylococcus aureus [9])?
**A.** 4 µg/mL

**Q.** With C=C1CCC[C@@H]2Nc3c(F)cc(Br)cc3[C@]12CCNS(=O)(=O)c1ccc(C#N)cc1 as the compound, how does the MRC (Staphylococcus aureus [2]) read?
**A.** 4 µg/mL

**Q.** And the GI50 at 24 h [3]?
**A.** 17 µg/mL (≈ 34.7 µM)

**Q.** And the MRC (Staphylococcus aureus [7])?
**A.** 8 µg/mL

**Q.** What about the MRC (Staphylococcus aureus [9]) of the same compound?
**A.** 4 µg/mL

**Q.** For C=C1CCC[C@@H]2Nc3c(F)cc(Br)cc3[C@]12CCNS(=O)(=O)c1ccc(Cl)c(Cl)c1, which MRC (Staphylococcus aureus [2]) is on record?
**A.** 4 µg/mL

**Q.** And the GI50 at 24 h [3]?
**A.** 31 µg/mL (≈ 58 µM)

**Q.** And the MRC (Staphylococcus aureus [7])?
**A.** 4 µg/mL

**Q.** And the MRC (Staphylococcus aureus [9])?
**A.** 4 µg/mL

**Q.** What does the source list for C=C1CCC[C@@H]2Nc3ccc(Br)cc3[C@]12CCNS(=O)(=O)c1ccc(Br)cc1?
**A.** MRC (Staphylococcus aureus [2]): 8 µg/mL; GI50 at 24 h [3]: 40 µg/mL (≈ 76 µM); MRC (Staphylococcus aureus [7]): 4 µg/mL; MRC (Staphylococcus aureus [9]): 4 µg/mL

**Q.** Which results are given for C=C1CCC[C@@H]2Nc3ccc(Br)cc3[C@]12CCNS(=O)(=O)c1ccc(I)cc1?
**A.** MRC (Staphylococcus aureus [2]): 32 µg/mL; GI50 at 24 h [3]: 33 µg/mL (≈ 57.6 µM); MRC (Staphylococcus aureus [7]): 4 µg/mL; MRC (Staphylococcus aureus [9]): 4 µg/mL

**Q.** For C=C1CCC[C@@H]2Nc3c(F)cc(Br)cc3[C@]12CCNS(=O)(=O)c1ccc(F)cc1, which MRC (Staphylococcus aureus [2]) is on record?
**A.** 4 µg/mL

**Q.** What about the GI50 at 24 h [3] of the same compound?
**A.** 18.3 µg/mL (≈ 37.9 µM)

**Q.** And the MRC (Staphylococcus aureus [7])?
**A.** 4 µg/mL

**Q.** What about the MRC (Staphylococcus aureus [9]) of the same compound?
**A.** 4 µg/mL
